This is a sample that favours compounds with a hit; in the whole collection about 3% have one here.
Tn6 DDE FP – inhibitors of Tn6 peptide binding to human fibrin DD(E) | P02675 | Fibrin DD(E) TRITC-Tn6 fluorescence polarization displacement | inhibition, % at 8.3 µM | 370,000 tested, 0.21% active;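 active = inhibition above a per-campaign cutoff: mean of compounds within control limits plus 3 SD, cut at about 15% in these data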
PLCg1 inh – inhibitors of human phospholipase C gamma1; P19174; purified PLC-gamma1, fluorogenic substrate, fluorescence; inhibition, % at 12.2 µM; 370,000 tested, 0.84% active; AID 720700; in the data active = inhibition above about 9.5%
proKLK7 act – activators of human kallikrein-7 zymogen; P49862; purified proKLK7, EDANS-DABCYL substrate fluorescence; 100% is mature enzyme control, 0% vehicle; activation, % at 7 µM; 370,000 tested, 0.9% active; AID 652039;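 active = activation above the mean of all tested compounds plus 3 SD, computed per campaign excluding outliers beyond control limits, cut at about 13% in these data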
PLC-beta3 inh – blocks human PLC-beta3 enzyme activity; Q01970; Purified PLC-beta3, fluorogenic substrate, fluorescence; inhibition, % at 12.2 µM; 370,000 tested, 0.18% active; in the data active = inhibition above about 11%
NRP1-CendR mod – NRP-1/CendR interaction modulation; 360,000 tested, 0.85% active; O14786; inhibition, % at 25 µM; FAM-RPARPAR peptide binding to NRP-1, fluorescence polarization;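 active = inhibition or corrected inhibition above about 18%, plus a signal ratio from 0.5 to 1.5, limit read from the data, passing the limit was not always enough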
Tn7 DDE FP – disrupts Tn7 cyclic peptide binding to fibrin D-Dimer-E complex; P02675; inhibition, % at 8.3 µM; AID 720508; 370,000 tested, 0.13% active; FP displacement of FITC-Tn7 peptide from fibrin DD(E); 0% = median of compound wells per plate;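 active = inhibition above the mean of compounds falling within the control limits plus 3 SD of them, cut at about 14% in these data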
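System: human fibrin DD(E); quantity: Fibrin-DD(E) at 2 µM final; also added: fluorescent Tn7 probe at 0.1 µM; compound dosing: single nominal test concentration of 8.3 µM per compound; schedule: 10 min preincubation, 3 h with tracer, room temperature; detection: fluorescence polarization of the labelled Tn7 tracer; repeats: one replicate per compound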
Numbers stand for hits.

COc1ccc(OC)c(C(O)C(C)N)c1 (centres undefined) was read as Tn6 DDE FP inactive, PLCg1 inh inactive, proKLK7 act inactive, PLC-beta3 inh inactive, NRP1-CendR mod 19 and Tn7 DDE FP inactive.
`Clc1cccc(N2Cc3cc(-c4ccccc4)ccc3-n3nncc3C2)c1` gave Tn6 DDE FP inactive, PLCg1 inh 12, proKLK7 act inactive, PLC-beta3 inh inactive, NRP1-CendR mod inactive and Tn7 DDE FP inactive.
OC1CN2CCC(O)C2C(O)C1O (centres undefined) was read as Tn6 DDE FP inactive, PLCg1 inh inactive, proKLK7 act inactive, PLC-beta3 inh inactive and Tn7 DDE FP inactive.
For COC(=O)C1C(c2ccc(I)cc2)CC2CCC1N2C (centres undefined) the results were Tn6 DDE FP inactive, PLCg1 inh inactive, proKLK7 act inactive, PLC-beta3 inh inactive and Tn7 DDE FP inactive.
COc1ccc(OC(=O)N(C)C)c(CN(C)C)c1 was read as Tn6 DDE FP inactive, PLCg1 inh inactive, proKLK7 act inactive, PLC-beta3 inh inactive, NRP1-CendR mod 27 and Tn7 DDE FP inactive.
`CCC1C2Cc3ccc(O)cc3C1(CC)CCN2C` (centres undefined) gave Tn6 DDE FP inactive, PLCg1 inh inactive, proKLK7 act inactive, PLC-beta3 inh inactive, NRP1-CendR mod 32 and Tn7 DDE FP inactive.
CSCCC(c1nnnn1-c1ccc2c(c1)OCCO2)N1CCC(n2c(=O)[nH]c3ccccc32)CC1 (centres undefined) was read as Tn6 DDE FP inactive, PLCg1 inh inactive, proKLK7 act inactive, PLC-beta3 inh inactive, NRP1-CendR mod inactive and Tn7 DDE FP inactive.
CC[C@]12CCN(CC3(O)CC3)[C@H](Cc3ccc(O)cc31)C2(C)C was read as Tn6 DDE FP inactive, PLCg1 inh inactive, proKLK7 act inactive, PLC-beta3 inh inactive and Tn7 DDE FP inactive.
`CCN1CCN(S(=O)(=O)c2ccc(Cl)nc2)CC1` gave Tn6 DDE FP inactive, PLCg1 inh inactive, proKLK7 act inactive, PLC-beta3 inh inactive, NRP1-CendR mod 28 and Tn7 DDE FP inactive.
CC1(C(=O)O)CCCC2(C)c3cc(O)ccc3CCC12 (centres undefined) was read as Tn6 DDE FP inactive, PLCg1 inh inactive, proKLK7 act inactive, PLC-beta3 inh inactive, NRP1-CendR mod 34 and Tn7 DDE FP inactive.
For O=C1C=C(N2CC2)c2ccccc2C1=O the results were Tn6 DDE FP inactive, PLCg1 inh inactive, proKLK7 act inactive, PLC-beta3 inh inactive, NRP1-CendR mod 25 and Tn7 DDE FP inactive.
For Cc1cc(N2CCNC[C@H]2C)ccc1N1CCN[C@H](C)C1 the results were Tn6 DDE FP inactive, PLCg1 inh inactive, proKLK7 act inactive, PLC-beta3 inh inactive and Tn7 DDE FP inactive.
`COC(=O)C1=C(c2cc3ccccc3s2)C[C@@H]2CC[C@H]1N2C` gave Tn6 DDE FP inactive, PLCg1 inh inactive, proKLK7 act inactive, PLC-beta3 inh inactive, NRP1-CendR mod 22 and Tn7 DDE FP inactive.
`CC12CCC3c4ccc(OP(=O)(N5CC5)N5CC5)cc4CCC3C1CCC2=O` (centres undefined) gave Tn6 DDE FP inactive, PLCg1 inh inactive, proKLK7 act inactive, PLC-beta3 inh inactive, NRP1-CendR mod 26 and Tn7 DDE FP inactive.
Screening CCC(=NCc1ccco1)c1c(O)n(C)c(=O)n(C)c1=O returned Tn6 DDE FP inactive, PLCg1 inh inactive, proKLK7 act inactive, PLC-beta3 inh inactive, NRP1-CendR mod inactive and Tn7 DDE FP inactive.
For COC(=O)[C@@]1(O)c2c(oc3cccc(O)c3c2=O)C=C[C@H]1O the results were Tn6 DDE FP inactive, PLCg1 inh inactive, proKLK7 act inactive, PLC-beta3 inh inactive and Tn7 DDE FP inactive.
C=CCCC(NC(=O)OCc1ccccc1)P(=O)(Oc1ccccc1)Oc1ccccc1 (centres undefined) was read as Tn6 DDE FP inactive, PLCg1 inh inactive, PLC-beta3 inh inactive and Tn7 DDE FP inactive.
Screening O=[N+]([O-])c1ccc(C(c2ccc([N+](=O)[O-])cc2)c2ccc([N+](=O)[O-])cc2)cc1 returned Tn6 DDE FP inactive, PLCg1 inh inactive, proKLK7 act inactive, PLC-beta3 inh inactive, NRP1-CendR mod inactive and Tn7 DDE FP inactive.
CC(=O)OC1C(O)C2=C3C4(C)C1C(C)(C)C(=O)CC4C3(O)C(OC(C)=O)C1(CC1C)C2=O (centres undefined) was read as Tn6 DDE FP inactive, PLCg1 inh inactive, proKLK7 act inactive, PLC-beta3 inh inactive, NRP1-CendR mod inactive and Tn7 DDE FP inactive.
C[C@]12CC[C@@H](O)C[C@@H]1CC[C@@H]1[C@@H]2CC[C@]2(C)C(=O)CC[C@@H]12 was read as Tn6 DDE FP inactive, PLCg1 inh inactive, proKLK7 act inactive, PLC-beta3 inh inactive, NRP1-CendR mod inactive and Tn7 DDE FP 16.
For COc1ccc(C(=O)C(C)(C)NO)cc1 the results were Tn6 DDE FP inactive, PLCg1 inh inactive, proKLK7 act inactive, PLC-beta3 inh inactive, NRP1-CendR mod 29 and Tn7 DDE FP inactive.
Screening O=C1NC(=O)C(=Cc2ccccc2[N+](=O)[O-])C(=O)N1 returned Tn6 DDE FP inactive, PLCg1 inh inactive, proKLK7 act inactive, PLC-beta3 inh inactive, NRP1-CendR mod 25 and Tn7 DDE FP inactive.
`C[C@]12CCC(=O)C[C@H]1CC[C@@H]1[C@@H]2CC[C@]2(C)C(=O)CC[C@@H]12` gave Tn6 DDE FP inactive, PLCg1 inh inactive, proKLK7 act inactive, PLC-beta3 inh inactive, NRP1-CendR mod inactive and Tn7 DDE FP inactive.
`Clc1cccc(N2Cc3cc(N4CCOCC4)ccc3-n3nncc3C2)c1` gave Tn6 DDE FP inactive, PLCg1 inh inactive, proKLK7 act inactive, PLC-beta3 inh inactive, NRP1-CendR mod inactive and Tn7 DDE FP inactive.
`CCN(CC)C(=O)c1ccc(NC(=O)COc2ccc([N+](=O)[O-])cc2Cl)cc1` gave Tn6 DDE FP inactive, PLCg1 inh inactive, proKLK7 act inactive, PLC-beta3 inh inactive, NRP1-CendR mod 31 and Tn7 DDE FP inactive.
Screening O=P1(c2ccccc2)CC=CC1 returned Tn6 DDE FP inactive, PLCg1 inh inactive, proKLK7 act inactive, PLC-beta3 inh inactive, NRP1-CendR mod inactive and Tn7 DDE FP inactive.
`O=S(=O)(NC1CCCCCCC1)OCC(Cl)(Cl)Cl` gave Tn6 DDE FP inactive, PLCg1 inh inactive, proKLK7 act inactive, PLC-beta3 inh inactive, NRP1-CendR mod 22 and Tn7 DDE FP inactive.
Screening CC(=O)N(C)CC#CCN1CCC(O)CC1 returned Tn6 DDE FP inactive, PLCg1 inh inactive, proKLK7 act inactive, PLC-beta3 inh inactive, NRP1-CendR mod 37 and Tn7 DDE FP inactive.
Screening Cc1ccc(OC(=O)N(C)C[C@@H]2OCc3ccccc3-c3c(n(C)c4ccccc34)C(=O)N([C@H](C)CO)C[C@H]2C)cc1 returned Tn6 DDE FP inactive, PLCg1 inh inactive, proKLK7 act inactive, PLC-beta3 inh inactive and Tn7 DDE FP inactive.
For CC1(C)CN=C(Nc2ccc(F)c(Cl)c2)S1 the results were Tn6 DDE FP inactive, PLCg1 inh inactive, proKLK7 act inactive, PLC-beta3 inh inactive, NRP1-CendR mod 27 and Tn7 DDE FP inactive.
For O=P(CN1CCN(c2ccccc2)CC1)(N1CCCCC1)N1CCCCC1 the results were Tn6 DDE FP inactive, PLCg1 inh inactive, proKLK7 act inactive, PLC-beta3 inh inactive, NRP1-CendR mod 34 and Tn7 DDE FP inactive.

Screens from PubChem.
